The values that follow come from ChEMBL document CHEMBL3124807 (Eur J Med Chem, 2014).

Some results are limits rather than exact numbers.

Usually inhibition in vivo stands for how much of the control response was suppressed. What is called IC50 is the concentration that inhibits the measured activity by half.

A short description of series [1]: Selectivity index, ratio of IC50 for ovine COX1 to IC50 for human recombinant COX2. In short, it runs like this:
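IC50 (COX-1)/IC50 (COX-2). Both IC50 values come from the EIA described above, run with ovine COX-1 or human recombinant COX-2 under the same buffer, preincubation, arachidonic acid and duplicate conditions.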

Series [2] relates to Rattus norvegicus. The series can be described thus: Antiinflammatory activity in Wistar albino rat assessed as inhibition of formalin-induced paw edema at 50 mg/kg, po administered 1 hr prior to formalin challenge measured after 2 hrs relative to control. It counts as functional. In short, it runs like this:
(§1)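 Adult male Wistar albino rats (120–150 g), five per group. Dosed orally at 50 mg/kg in 10% aqueous DMSO (v/v) 1 h before 0.1 ml of 2.5% formalin was injected subcutaneously into the right hind paw; vehicle-only control group. Paw thickness was measured by Vernier caliper at 0 h and at 30 min, 1, 2 and 3 h. Edema inhibition % = (Vc − Vt)/Vc × 100; means of five ± S.E.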

Series [3] deals with T1, Prostaglandin G/H synthase 2 (Homo sapiens, UniProt P35354).
T1 sequence (P35354 whole entry): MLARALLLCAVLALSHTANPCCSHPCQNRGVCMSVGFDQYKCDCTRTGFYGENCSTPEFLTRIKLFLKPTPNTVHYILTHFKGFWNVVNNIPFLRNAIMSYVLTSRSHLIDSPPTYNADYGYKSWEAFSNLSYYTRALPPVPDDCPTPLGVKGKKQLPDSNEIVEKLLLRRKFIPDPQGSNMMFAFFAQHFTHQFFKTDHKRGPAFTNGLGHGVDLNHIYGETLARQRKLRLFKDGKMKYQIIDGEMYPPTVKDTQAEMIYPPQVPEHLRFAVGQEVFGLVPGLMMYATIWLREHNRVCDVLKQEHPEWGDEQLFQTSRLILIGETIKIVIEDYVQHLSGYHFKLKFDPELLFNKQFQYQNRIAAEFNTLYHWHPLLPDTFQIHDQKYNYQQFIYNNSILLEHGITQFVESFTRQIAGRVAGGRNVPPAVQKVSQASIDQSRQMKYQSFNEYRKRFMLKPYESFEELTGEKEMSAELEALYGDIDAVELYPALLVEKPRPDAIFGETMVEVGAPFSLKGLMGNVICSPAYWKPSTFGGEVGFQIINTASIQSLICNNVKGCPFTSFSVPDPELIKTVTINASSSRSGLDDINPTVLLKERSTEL
The series can be described thus: Inhibition of human recombinant COX2 using arachidonic acid as substrate incubated for 10 mins prior to substrate addition measured after 2 mins by enzyme immunoassay.

Series [4] concerns Rattus norvegicus. The series can be described thus: Ulcerogenic effect in fasted Wistar albino rat at 50 mg/kg, po measured 2 hrs post last dose. It counts as toxicity, organism-based. Details: dose 50 mg/kg, route oral. As to conditions: in vivo. In short, it runs like this:
(§2)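 Adult male Wistar albino rats (120–150 g), five per group, fasted 18 h before dosing. Oral doses were given for three successive days (test compounds 50 mg/kg, ibuprofen 25 mg/kg; control 10% aqueous DMSO), with feeding 2 h after dosing. Stomachs were removed 2 h after the last dose, opened along the greater curvature, rinsed with 0.9% NaCl and examined under a 10× lens. Ulcer index followed Robert's method (incidence/10, mean ulcer number, severity score).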

The subject of series [5] is Rattus norvegicus. Kind of series: Antiinflammatory activity in Wistar albino rat assessed as inhibition of formalin-induced paw edema at 50 mg/kg, po administered 1 hr prior to formalin challenge measured after 1 hr relative to control. It counts as functional. In short, it runs like this:
as §1

Series [6] concerns Rattus norvegicus. The series can be described thus: Antiinflammatory activity in Wistar albino rat assessed as inhibition of formalin-induced paw edema at 50 mg/kg, po administered 1 hr prior to formalin challenge measured after 30 mins relative to control. It counts as functional. In short, it runs like this:
as §1

The target in series [7] is T2, Prostaglandin G/H synthase 1 (Ovis aries, UniProt P05979).
T2 sequence (P05979 whole entry): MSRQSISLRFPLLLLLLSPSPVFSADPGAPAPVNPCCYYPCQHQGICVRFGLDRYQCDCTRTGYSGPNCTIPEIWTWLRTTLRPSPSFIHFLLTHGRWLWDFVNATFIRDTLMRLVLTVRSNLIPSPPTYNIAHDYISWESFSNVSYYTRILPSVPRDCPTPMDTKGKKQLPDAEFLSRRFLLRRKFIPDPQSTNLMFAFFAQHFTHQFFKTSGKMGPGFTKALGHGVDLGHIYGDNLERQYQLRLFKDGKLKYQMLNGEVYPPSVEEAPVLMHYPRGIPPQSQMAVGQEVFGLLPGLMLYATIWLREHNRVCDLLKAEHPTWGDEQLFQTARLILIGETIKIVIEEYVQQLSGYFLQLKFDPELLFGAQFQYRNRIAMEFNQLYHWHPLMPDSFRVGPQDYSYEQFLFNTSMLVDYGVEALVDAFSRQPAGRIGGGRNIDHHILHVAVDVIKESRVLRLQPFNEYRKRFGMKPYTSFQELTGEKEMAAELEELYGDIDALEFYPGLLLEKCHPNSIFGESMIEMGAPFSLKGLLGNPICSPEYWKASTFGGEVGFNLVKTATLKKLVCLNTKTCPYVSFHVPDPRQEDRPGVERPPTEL
The series can be described thus: Inhibition of ovine COX1 using arachidonic acid as substrate incubated for 10 mins prior to substrate addition measured after 2 mins by enzyme immunoassay. The procedure, abridged: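 Ovine COX-1 in 0.1 M Tris-HCl pH 8.0 with 5 mM EDTA, 2 mM phenol and heme. Test concentrations were 0, 0.01, 0.1, 1, 10 and 50 (final volume 1 ml). Preincubated 10 min at 37 °C, then arachidonic acid (100) was added and the reaction was stopped with 1 M HCl after 2 min. PGF2α (from SnCl2 reduction of PGH2) was quantified by competitive EIA at 410 nm. IC50 was taken from the concentration–inhibition curve, duplicates.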

Series [8] deals with Rattus norvegicus. The series can be described thus: Antiinflammatory activity in Wistar albino rat assessed as inhibition of formalin-induced paw edema at 50 mg/kg, po administered 1 hr prior to formalin challenge measured after 3 hrs relative to control. It counts as functional. In short, it runs like this:
as §1

Series [9] concerns Rattus norvegicus. Kind of series: Ulcerogenic effect in fasted Wistar albino rat at 25 mg/kg, po measured 2 hrs post last dose. It counts as toxicity, organism-based. Details: dose 25 mg/kg, route oral. The note with it: in vivo. In short, it runs like this: as §2
The subject of series [10] is Rattus norvegicus. Kind of series: Ulcerogenic effect in fasted Wistar albino rat assessed as reduction in ulcerogenic potential at 50 mg/kg, po measured 2 hrs post last dose relative to celecoxib. It counts as toxicity, organism-based. Details: dose 50 mg/kg, route oral; scale not given: the % may be the effect or the level left. The note with it: in vivo.

Regarding `COc1cc2occc2c(OC)c1-c1cc(-c2ccc(F)cc2)n(-c2ccc(S(N)(=O)=O)cc2)n1`, the Ratio IC50 in [1] is greater than 109. Also, the inhibition in vivo at 50 mg/kg in the series on Rattus norvegicus [2] came to 82.8%; in the series on Rattus norvegicus [5], 82.5%; in the series on Rattus norvegicus [6], 79.6%; in the series on Rattus norvegicus [8] it was 83.6%. Also, the IC50 in series [3] was 0.46 µM; in series [7] it was greater than 50 µM. Moreover, in the series with Rattus norvegicus [4], the UI worked out at 11.75.
`COc1c(-c2cc(C(F)(F)F)nn2-c2ccc(S(N)(=O)=O)cc2)c(O)cc2occc12`: in series [1], the Ratio IC50 was greater than 7.14. Further, the IC50 in series [3] is 7 µM; in series [7] it was greater than 50 µM.
For `CC(C)Cc1ccc(C(C)C(=O)O)cc1` (centres undefined) [IBUPROFEN], the UI with Rattus norvegicus [9] was found to be 22.32.
Regarding `COc1cc2occc2c(OC)c1-c1cc(-c2ccccc2)n(-c2ccc(S(N)(=O)=O)cc2)n1`, in [1], the Ratio IC50 is greater than 1.43. The IC50 in [3] is 35 µM; in series [7] it was greater than 50 µM.
As for `COc1c(-c2cc(C(F)(F)F)nn2-c2ccc(S(N)(=O)=O)cc2)c(O)c(OC)c2occc12`, in series [1], the Ratio IC50 is greater than 96.2. Moreover, the inhibition in vivo at 50 mg/kg worked out at 87.9% with Rattus norvegicus [2], 79% in the series with Rattus norvegicus [5], 72.2% in the series on Rattus norvegicus [6] and 91.8% in the series with Rattus norvegicus [8]. In addition, the IC50 in series [3] is 0.52 µM; in series [7], greater than 50 µM. Also, in the series with Rattus norvegicus [4], the UI turned out to be 11.56.
On to `COc1cc2occc2c(OC)c1-c1cc(-c2ccc(C(F)(F)F)cc2)n(-c2ccc(S(N)(=O)=O)cc2)n1`, for which the Ratio IC50 in series [1] was greater than 147. Also, the inhibition in vivo at 50 mg/kg in the series with Rattus norvegicus [2] is 94.8%; in the series with Rattus norvegicus [5], 77.2%; with Rattus norvegicus [6], 66.7%; in the series on Rattus norvegicus [8], 91.8%. In addition, the IC50 is 0.34 µM in series [3] and greater than 50 µM in series [7]. Moreover, the UI in the series with Rattus norvegicus [4] is 10.5.
Consider `Cc1ccc(-c2cc(C(F)(F)F)nn2-c2ccc(S(N)(=O)=O)cc2)cc1` [CELECOXIB], for which the inhibition in vivo at 50 mg/kg in the series on Rattus norvegicus [2] turned out to be 100%; in the series on Rattus norvegicus [5], 100%; in the series with Rattus norvegicus [6], 94.4%; with Rattus norvegicus [8] it was 100%. Further, the UI with Rattus norvegicus [4] was 16.12.
Turning to `COc1c(-c2cc(-c3cccnc3)nn2-c2ccc(S(N)(=O)=O)cc2)c(O)cc2occc12`, the Ratio IC50 in series [1] is greater than 125. Besides, the inhibition in vivo at 50 mg/kg amounted to 100% with Rattus norvegicus [2], 96.2% in the series with Rattus norvegicus [5], 90.1% in the series with Rattus norvegicus [6] and 100% in the series with Rattus norvegicus [8]. Moreover, the IC50 is 0.4 µM in series [3] and greater than 50 µM in series [7]. This compound came in with a UI in the series on Rattus norvegicus [4] of 13.82.
Consider `COc1c(-c2cc(-c3cccnc3)nn2-c2ccc(S(N)(=O)=O)cc2)c(O)c(OC)c2occc12`, for which the Ratio IC50 in [1] was greater than 139. Moreover, the inhibition in vivo at 50 mg/kg in the series on Rattus norvegicus [2] turned out to be 100%; in the series on Rattus norvegicus [5], 96.5%; with Rattus norvegicus [6] it was 90.7%; in the series on Rattus norvegicus [8], 100%. Moreover, the figures for the IC50 in series [3] and in [7] were 0.36 µM and greater than 50 µM, respectively. Moreover, the UI with Rattus norvegicus [4] worked out at 10.5. The Activity in the series on Rattus norvegicus [10] is 40%.
As for `COc1c(-c2cc(C)nn2-c2ccc(S(N)(=O)=O)cc2)c(O)cc2occc12`, in series [1], the Ratio IC50 is greater than 6.67. The IC50 in series [3] is 7.5 µM; in series [7] it was greater than 50 µM.
As for `COc1cc2occc2c(OC)c1-c1cc(-c2ccc(Cl)cc2)n(-c2ccc(S(N)(=O)=O)cc2)n1`, in [1], the Ratio IC50 is greater than 1.93. For the same compound, the IC50 in series [3] is 26 µM; in series [7], greater than 50 µM.
